Source: ChEMBL document CHEMBL5154945, “Discovery and Optimization of Pyrrolopyrimidine Derivatives as Selective Disruptors of the Perinucleolar Compartment, a Marker of Tumor Progression toward Metastasis” (J Med Chem, 2022)

Columns and labels:
PC-3M [1] = experiment: Inhibition of cell migration at human PC-3M cells measured after 5 days by Hoechst 33342 staining based microscopic method; type: functional; conditions: 120 h
PC-3M [2] = experiment: Antiproliferative activity against human PC-3M cells expressing PTB/GFP fusion protein assessed as cell growth inhibition at < 100 nM and measured every four hrs for 130 hrs by IncuCyte zoom live cell analysis; type: functional, cell-based; conditions: DDE = dose-dependent effect
Method in brief: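 PC3M cells stably expressing GFP-PTB, grown in DMEM with 10% FBS and 1% penicillin/streptomycin, seeded at 1.25×10^4 cells/ml in 384-well plates and left overnight at 37 °C, 5% CO2. Compound added in DMEM to give 11 final concentrations from 10 nM to 20 μM. Brightfield images were taken every 4 h for about 130 h and scored as percent confluence.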

PC-3M [3] = experiment: Cytotoxicity against human PC-3M cells expressing PTB/GFP fusion protein assessed as reduction in ATP level at 20 uM and measured after 24 to 48 hrs by ATPlite luminescence assay; type: toxicity, cell-based; conditions: time 24-48 hrs
PC-3M [4] = experiment: Antiproliferative activity against human PC-3M cells expressing PTB/GFP fusion protein assessed as reduction of nucleolar volume at 1 to 30 uM measured after 24 hrs by Nucleolar-id Green Detection based confocal microscopic analysis; type: functional, cell-based; conditions: dose 1-30 µM, DDE = dose-dependent effect
Method in brief: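 PC-3M cells grown in RPMI 1640 with 10% FBS and penicillin/streptomycin, trypsinized at 70% confluence, and seeded at 2×10^5 cells/mL overnight at 37 °C, 5% CO₂. Medium replaced with compound or 1% DMSO for 24 h. Nucleoli stained with Nucleolar-ID Green and nuclei with Hoechst 33342, then imaged by confocal microscopy. Bright green objects in three images per condition normalized to nuclei count; vehicle set to 100.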

CCRF-CEM = experiment: Anticancer activity against human CCRF-CEM cells assessed as cell growth inhibition; type: functional, cell-based; conditions: dose 1-100 µM, DDE = dose-dependent effect
HL-60(TB) = experiment: Anticancer activity against human HL-60(TB) cells assessed as cell growth inhibition; type: functional, cell-based; conditions: dose 1-100 µM, DDE = dose-dependent effect
K562 = experiment: Anticancer activity against human K562 cells assessed as cell growth inhibition; type: functional, cell-based; conditions: dose 1-100 µM, DDE = dose-dependent effect
MOLT-4 = experiment: Anticancer activity against human MOLT-4 cells assessed as cell growth inhibition; type: functional, cell-based; conditions: dose 1-100 µM, DDE = dose-dependent effect
RPMI-8226 = experiment: Anticancer activity against human RPMI-8226 cells assessed as cell growth inhibition; type: functional, cell-based; conditions: dose 1-100 µM, DDE = dose-dependent effect
SR = experiment: Anticancer activity against human SR cells assessed as cell growth inhibition; type: functional, cell-based; conditions: dose 1-100 µM, DDE = dose-dependent effect
A549 = experiment: Anticancer activity against human A549 cells assessed as cell growth inhibition; type: functional, cell-based; conditions: dose 1-100 µM, DDE = dose-dependent effect
EKVX = experiment: Anticancer activity against human EKVX cells assessed as cell growth inhibition; type: functional, cell-based; conditions: dose 1-100 µM, DDE = dose-dependent effect
HOP-62 = experiment: Anticancer activity against human HOP-62 cells assessed as cell growth inhibition; type: functional, cell-based; conditions: dose 1-100 µM, DDE = dose-dependent effect
NCI-H226 = experiment: Anticancer activity against human NCI-H226 cells assessed as cell growth inhibition; type: functional, cell-based; conditions: dose 1-100 µM, DDE = dose-dependent effect
NCI-H23 = experiment: Anticancer activity against human NCI-H23 cells assessed as cell growth inhibition; type: functional, cell-based; conditions: dose 1-100 µM, DDE = dose-dependent effect
NCI-H322M = experiment: Anticancer activity against human NCI-H322M cells assessed as cell growth inhibition; type: functional, cell-based; conditions: dose 1-100 µM, DDE = dose-dependent effect
NCI-H460 = experiment: Anticancer activity against human NCI-H460 cells assessed as cell growth inhibition; type: functional, cell-based; conditions: dose 1-100 µM, DDE = dose-dependent effect
NCI-H522 = experiment: Anticancer activity against human NCI-H522 cells assessed as cell growth inhibition; type: functional, cell-based; conditions: dose 1-100 µM, DDE = dose-dependent effect
COLO 205 = experiment: Anticancer activity against human COLO 205 cells assessed as cell growth inhibition; type: functional, cell-based; conditions: dose 1-100 µM, DDE = dose-dependent effect
HCC 2998 = experiment: Anticancer activity against human HCC 2998 cells assessed as cell growth inhibition; type: functional, cell-based; conditions: dose 1-100 µM, DDE = dose-dependent effect
HCT-116 = experiment: Anticancer activity against human HCT-116 cells assessed as cell growth inhibition; type: functional, cell-based; conditions: dose 1-100 µM, DDE = dose-dependent effect
HCT-15 = experiment: Anticancer activity against human HCT-15 cells assessed as cell growth inhibition; type: functional, cell-based; conditions: dose 1-100 µM, DDE = dose-dependent effect
HT-29 = experiment: Anticancer activity against human HT-29 cells assessed as cell growth inhibition; type: functional, cell-based; conditions: dose 1-100 µM, DDE = dose-dependent effect
KM12 = experiment: Anticancer activity against human KM12 cells assessed as cell growth inhibition; type: functional, cell-based; conditions: dose 1-100 µM, DDE = dose-dependent effect
SW-620 = experiment: Anticancer activity against human SW-620 cells assessed as cell growth inhibition; type: functional, cell-based; conditions: dose 1-100 µM, DDE = dose-dependent effect
SF-268 = experiment: Anticancer activity against human SF-268 cells assessed as cell growth inhibition; type: functional, cell-based; conditions: dose 1-100 µM, DDE = dose-dependent effect
SF-295 = experiment: Anticancer activity against human SF-295 cells assessed as cell growth inhibition; type: functional, cell-based; conditions: dose 1-100 µM, DDE = dose-dependent effect
SF-539 = experiment: Anticancer activity against human SF-539 cells assessed as cell growth inhibition; type: functional, cell-based; conditions: dose 1-100 µM, DDE = dose-dependent effect
SNB-19 = experiment: Anticancer activity against human SNB-19 cells assessed as cell growth inhibition; type: functional, cell-based; conditions: dose 1-100 µM, DDE = dose-dependent effect
SNB-75 = experiment: Anticancer activity against human SNB-75 cells assessed as cell growth inhibition; type: functional, cell-based; conditions: dose 1-100 µM, DDE = dose-dependent effect
U-251 = experiment: Anticancer activity against human U-251 cells assessed as cell growth inhibition; type: functional, cell-based; conditions: dose 1-100 µM, DDE = dose-dependent effect
LOX IMVI = experiment: Anticancer activity against human LOX IMVI cells assessed as cell growth inhibition; type: functional, cell-based; conditions: dose 1-100 µM, DDE = dose-dependent effect
Malme-3M = experiment: Anticancer activity against human Malme-3M cells assessed as cell growth inhibition; type: functional, cell-based; conditions: dose 1-100 µM, DDE = dose-dependent effect
M14 = experiment: Anticancer activity against human M14 cells assessed as cell growth inhibition; type: functional, cell-based; conditions: dose 1-100 µM, DDE = dose-dependent effect
MDA-MB-435 = experiment: Anticancer activity against human MDA-MB-435 cells assessed as cell growth inhibition; type: functional, cell-based; conditions: dose 1-100 µM, DDE = dose-dependent effect
SK-MEL-2 = experiment: Anticancer activity against human SK-MEL-2 cells assessed as cell growth inhibition; type: functional, cell-based; conditions: dose 1-100 µM, DDE = dose-dependent effect
SK-MEL-28 = experiment: Anticancer activity against human SK-MEL-28 cells assessed as cell growth inhibition; type: functional, cell-based; conditions: dose 1-100 µM, DDE = dose-dependent effect
SK-MEL-5 = experiment: Anticancer activity against human SK-MEL-5 cells assessed as cell growth inhibition; type: functional, cell-based; conditions: dose 1-100 µM, DDE = dose-dependent effect
UACC-257 = experiment: Anticancer activity against human UACC-257 cells assessed as cell growth inhibition; type: functional, cell-based; conditions: dose 1-100 µM, DDE = dose-dependent effect
UACC-62 = experiment: Anticancer activity against human UACC-62 cells assessed as cell growth inhibition; type: functional, cell-based; conditions: dose 1-100 µM, DDE = dose-dependent effect
IGROV-1 = experiment: Anticancer activity against human IGROV-1 cells assessed as cell growth inhibition; type: functional, cell-based; conditions: dose 1-100 µM, DDE = dose-dependent effect
OVCAR-3 = experiment: Anticancer activity against human OVCAR-3 cells assessed as cell growth inhibition; type: functional, cell-based; conditions: dose 1-100 µM, DDE = dose-dependent effect
OVCAR-4 = experiment: Anticancer activity against human OVCAR-4 cells assessed as cell growth inhibition; type: functional, cell-based; conditions: dose 1-100 µM, DDE = dose-dependent effect
OVCAR-5 = experiment: Anticancer activity against human OVCAR-5 cells assessed as cell growth inhibition; type: functional, cell-based; conditions: dose 1-100 µM, DDE = dose-dependent effect
OVCAR-8 = experiment: Anticancer activity against human OVCAR-8 cells assessed as cell growth inhibition; type: functional, cell-based; conditions: dose 1-100 µM, DDE = dose-dependent effect
NCI/ADR-RES = experiment: Anticancer activity against human NCI/ADR-RES cells assessed as cell growth inhibition; type: functional, cell-based; conditions: dose 1-100 µM, DDE = dose-dependent effect
SK-OV-3 = experiment: Anticancer activity against human SK-OV-3 cells assessed as cell growth inhibition; type: functional, cell-based; conditions: dose 1-100 µM, DDE = dose-dependent effect
786-0 = experiment: Anticancer activity against human 786-0 cells assessed as cell growth inhibition; type: functional, cell-based; conditions: dose 1-100 µM, DDE = dose-dependent effect
A498 = experiment: Anticancer activity against human A498 cells assessed as cell growth inhibition; type: functional, cell-based; conditions: dose 1-100 µM, DDE = dose-dependent effect
ACHN = experiment: Anticancer activity against human ACHN cells assessed as cell growth inhibition; type: functional, cell-based; conditions: dose 1-100 µM, DDE = dose-dependent effect
CAKI-1 = experiment: Anticancer activity against human CAKI-1 cells assessed as cell growth inhibition; type: functional, cell-based; conditions: dose 1-100 µM, DDE = dose-dependent effect
RXF 393 = experiment: Anticancer activity against human RXF 393 cells assessed as cell growth inhibition; type: functional, cell-based; conditions: dose 1-100 µM, DDE = dose-dependent effect
SN12C = experiment: Anticancer activity against human SN12C cells assessed as cell growth inhibition; type: functional, cell-based; conditions: dose 1-100 µM, DDE = dose-dependent effect
TK-10 = experiment: Anticancer activity against human TK-10 cells assessed as cell growth inhibition; type: functional, cell-based; conditions: dose 1-100 µM, DDE = dose-dependent effect
UO-31 = experiment: Anticancer activity against human UO-31 cells assessed as cell growth inhibition; type: functional, cell-based; conditions: dose 1-100 µM, DDE = dose-dependent effect
PC-3 = experiment: Anticancer activity against human PC-3 cells assessed as cell growth inhibition; type: functional, cell-based; conditions: dose 1-100 µM, DDE = dose-dependent effect
DU-145 = experiment: Anticancer activity against human DU-145 cells assessed as cell growth inhibition; type: functional, cell-based; conditions: dose 1-100 µM, DDE = dose-dependent effect
MCF7 = experiment: Anticancer activity against human MCF7 cells assessed as cell growth inhibition; type: functional, cell-based; conditions: dose 1-100 µM, DDE = dose-dependent effect
MDA-MB-231 = experiment: Anticancer activity against human MDA-MB-231 cells assessed as cell growth inhibition; type: functional, cell-based; conditions: dose 1-100 µM, DDE = dose-dependent effect
Hs-578T = experiment: Anticancer activity against human Hs-578T cells assessed as cell growth inhibition; type: functional, cell-based; conditions: dose 1-100 µM, DDE = dose-dependent effect
BT-549 = experiment: Anticancer activity against human BT-549 cells assessed as cell growth inhibition; type: functional, cell-based; conditions: dose 1-100 µM, DDE = dose-dependent effect
T47D = experiment: Anticancer activity against human T47D cells assessed as cell growth inhibition; type: functional, cell-based; conditions: dose 1-100 µM, DDE = dose-dependent effect
MDA-MB-468 = experiment: Anticancer activity against human MDA-MB-468 cells assessed as cell growth inhibition; type: functional, cell-based; conditions: dose 1-100 µM, DDE = dose-dependent effect

## O=C(Nc1cccnc1)c1cccs1
PC-3M [1]
  AC50: 1980 nM

## N=c1c2c(-c3ccccc3)c(-c3ccccc3)n(Cc3ccccc3)c2ncn1CCCO
PC-3M [2]
  Activity: Dde
PC-3M [3]
  Activity: Toxic
PC-3M [4]
  Activity: Dde
CCRF-CEM
  Activity: Dde
HL-60(TB)
  Activity: Dde
K562
  Activity: Dde
MOLT-4
  Activity: Dde
RPMI-8226
  Activity: Dde
SR
  Activity: Dde
A549
  Activity: Dde
EKVX
  Activity: Dde
HOP-62
  Activity: Dde
NCI-H226
  Activity: Dde
NCI-H23
  Activity: Dde
NCI-H322M
  Activity: Dde
NCI-H460
  Activity: Dde
NCI-H522
  Activity: Dde
COLO 205
  Activity: Dde
HCC 2998
  Activity: Dde
HCT-116
  Activity: Dde
HCT-15
  Activity: Dde
HT-29
  Activity: Dde
KM12
  Activity: Dde
SW-620
  Activity: Dde
SF-268
  Activity: Dde
SF-295
  Activity: Dde
SF-539
  Activity: Dde
SNB-19
  Activity: Dde
SNB-75
  Activity: Dde
U-251
  Activity: Dde
LOX IMVI
  Activity: Dde
Malme-3M
  Activity: Dde
M14
  Activity: Dde
MDA-MB-435
  Activity: Dde
SK-MEL-2
  Activity: Dde
SK-MEL-28
  Activity: Dde
SK-MEL-5
  Activity: Dde
UACC-257
  Activity: Dde
UACC-62
  Activity: Dde
IGROV-1
  Activity: Dde
OVCAR-3
  Activity: Dde
OVCAR-4
  Activity: Dde
OVCAR-5
  Activity: Dde
OVCAR-8
  Activity: Dde
NCI/ADR-RES
  Activity: Dde
SK-OV-3
  Activity: Dde
786-0
  Activity: Dde
A498
  Activity: Dde
ACHN
  Activity: Dde
CAKI-1
  Activity: Dde
RXF 393
  Activity: Dde
SN12C
  Activity: Dde
TK-10
  Activity: Dde
UO-31
  Activity: Dde
PC-3
  Activity: Dde
DU-145
  Activity: Dde
MCF7
  Activity: Dde
MDA-MB-231
  Activity: Dde
Hs-578T
  Activity: Dde
BT-549
  Activity: Dde
T47D
  Activity: Dde
MDA-MB-468
  Activity: Dde
